One data set deals with Triticum aestivum. Nature of the data set: Stimulation of coleoptiles growth in common wheat after 18 to 20 hrs. The data set is classed as functional. Also on record: concentration or dose not given beside the values. The method, boiled down:
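Wheat coleoptile tips (5 mm) were soaked in distilled water for 1 h to remove endogenous hormone, then cut into 10 segments. Compound in DMF was dried onto 6-cm filter paper and placed in 0.01 mol/L phosphoric acid–citric acid buffer (pH 5) with 2% sucrose, giving 10 mg/L. Ten segments were cultured at 25 °C in the dark for 18–20 h. Length was compared with untreated segments; two replicates.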

Another data set deals with Brassica napus. Kind of data set: Stimulation of hypocotyls elongation in rape after 3 days. The data set is classed as functional. More on the design: concentration or dose not given beside the values. The method, boiled down:
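Rape seeds were cultured at 25 °C in the dark. Hypocotyl length was measured after 3 days and compared with seeds treated with distilled water; two replicates.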

The test system of the next data set is Cucumis sativus. Kind of data set: Stimulation of cytyledon expansion in cucumber after 3 days. It counts as functional. Also on record: concentration or dose not given beside the values. The procedure, abridged:
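Soaked cucumber seeds were germinated on 0.7% agar for 3 days in the dark at 26 °C, and cotyledons of similar size were selected. Compound in DMF was dried onto 6-cm filter paper, then distilled water was added to give 10 mg/L. Ten cotyledons were cultured per dish under light (300 Lux, 26 °C). Percent increase was taken over the no-regulator control.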

A short description of data set [1]: Solubility in chloroform. The data set is classed as physicochemical.
Data set [2] can be described thus: Solubility in ethyl acetate solution. The data set is classed as physicochemical.
Data set [3] can be described thus: Solubility in ethanol. The data set is classed as physicochemical.

With `CCCCCCCCCCCC(=O)NCCOC(=O)COc1ccc(Cl)cc1`, the values for the Activity in the data set with Triticum aestivum, in the data set with Brassica napus and with Cucumis sativus were 16%, 71.8% and 2.9%, respectively.
For the molecule `CCCCCCCCCCCCCCCCCC(=O)NCCOC(=O)COc1ccc(Cl)cc1Cl`, the results for the Activity in the data set on Triticum aestivum, in the data set on Brassica napus and with Cucumis sativus were 7.5%, 73.8% and 0.7%, respectively. Moreover, the Solubility in data set [1] is listed as 10.22 g; in data set [2], 3.54 g; in data set [3], 1.03 g.
For `CCCCCCCCCCCCCC(=O)NCCOC(=O)COc1ccc(Cl)cc1Cl`, the Activity in the data set with Triticum aestivum is given as 8.9%; in the data set with Brassica napus, 68.1%; with Cucumis sativus, -0.1%.
For `CCCCCCCCCCCC(=O)NCCOC(=O)COc1ccc(Cl)cc1Cl`, the Activity is given as 17.9% in the data set with Triticum aestivum, 69% with Brassica napus and 4% with Cucumis sativus. The Solubility stood at 15.1 g in data set [1], 11 g in data set [2] and 10.42 g in data set [3].
For `CCCCCCCCCCCC(=O)NCCO`, the figures for the Solubility in data set [1], in data set [2] and in data set [3] were 1.76 g, 0.38 g and 9.14 g, respectively.
Take `CCCCCCCCCCCCCCCCCC(=O)NCCOC(=O)COc1cccc(OC)c1`: the Activity was 5% in the data set with Triticum aestivum, -1.4% in the data set with Brassica napus and -0.1% with Cucumis sativus. Further, the results for the Solubility in data set [1], in data set [2] and in data set [3] were 7.76 g, 2.67 g and 1.99 g, respectively.
`CCCCCCCCCCCCCCCCCC(=O)NCCOC(=O)COc1ccccc1C`: the Activity is listed as 0.7% in the data set on Triticum aestivum, 57% with Brassica napus and 5.7% in the data set with Cucumis sativus. The Solubility in data set [1] is on record as 53.97 g; in data set [2], 8.27 g; in data set [3] it was 3.08 g.
On to `CCCCCCCCCCCC(=O)NCCOC(=O)COc1ccc(C)cc1`, for which the Activity with Triticum aestivum was 4.1%; with Brassica napus it was 54.9%; in the data set on Cucumis sativus it was 5.9%.
With `CCCCCCCCCCCCCCCCCC(=O)NCCOC(=O)COc1ccc(Cl)cc1`, the Activity came out at 5% in the data set on Triticum aestivum, 71.8% in the data set with Brassica napus and 6.3% in the data set on Cucumis sativus. Besides, the Solubility was 4.37 g in data set [1], 1.54 g in data set [2] and 1.88 g in data set [3].
In the case of `CCCCCCCCCCCCCCCCCC(=O)NCCOC(=O)COc1ccc(C)cc1`, the results for the Activity in the data set with Triticum aestivum, in the data set on Brassica napus and in the data set on Cucumis sativus were 3.3%, 38.7% and 9.8%, respectively.
The matching figures for `CCCCCCCCCCCCCCCC(=O)NCCOC(=O)COc1ccc(Cl)cc1Cl`: 17%, 67.3% and 3.5%.
Take `O=C(O)COc1ccc(Cl)cc1Cl` [2,4-DICHLOROPHENOXYACETIC ACID]: the Activity worked out at 28.3% in the data set on Triticum aestivum, 65.7% in the data set on Brassica napus and 0.8% in the data set on Cucumis sativus.
In the case of `CCCCCCCCCCCCCCCCCC(=O)NCCO` [N-(2-HYDROXYETHYL)STEARAMIDE], the Activity in the data set with Triticum aestivum came to 2.1%; with Brassica napus, 35.3%; in the data set with Cucumis sativus it was 6.2%. For the same molecule, the Solubility is given as 0.16 g in data set [1], 0.03 g in data set [2] and 0.34 g in data set [3].

The record behind these values is ChEMBL document CHEMBL1139901, “Synthesis of new plant growth regulator: N-(fatty acid) O-aryloxyacetyl ethanolamine” (Bioorg Med Chem Lett, 2007).
